# Experimental data: ChEMBL document CHEMBL1143746, “Synthesis and biological evaluation of sulfonylhydrazone-substituted imidazo[1,2-a]pyridines as novel PI3 kinase p110alpha inhibitors” (Bioorg Med Chem, 2007)
# Assays:
# [1] = target: Phosphatidylinositol 4,5-bisphosphate 3-kinase catalytic subunit alpha isoform (Bos taurus, UniProt P32871); assay: Inhibition of GST-tagged bovine p110-alpha expressed in SF9/Baculovirus system by SPA
# A-375 = assay: Inhibition of serum-induced proliferation of human A375 cells; assay type: functional, cell-based
# Outline: (§1)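 Cells were grown in DMEM with 10% FBS and penicillin/streptomycin and seeded at 1 × 10⁴ per well onto pre-spotted compound. After 46 h, Alamar blue was added. Fluorescence (ex 544/em 590 nm) was read 2 h later.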
# HeLa [2] = assay: Inhibition of serum-induced proliferation of human HeLa cells; assay type: functional, cell-based; outline: as §1
# [3] = target: Phosphatidylinositol 4-phosphate 3-kinase C2 domain-containing subunit beta (Homo sapiens, UniProt O00750); assay: Inhibition of glu-tagged PI3K C2-beta expressed in SF9/Baculovirus system by SPA
# Phosphatidylinositol 4-phosphate 3-kinase C2 domain-containing subunit beta, sequence (O00750 whole entry, the tested form may be a part): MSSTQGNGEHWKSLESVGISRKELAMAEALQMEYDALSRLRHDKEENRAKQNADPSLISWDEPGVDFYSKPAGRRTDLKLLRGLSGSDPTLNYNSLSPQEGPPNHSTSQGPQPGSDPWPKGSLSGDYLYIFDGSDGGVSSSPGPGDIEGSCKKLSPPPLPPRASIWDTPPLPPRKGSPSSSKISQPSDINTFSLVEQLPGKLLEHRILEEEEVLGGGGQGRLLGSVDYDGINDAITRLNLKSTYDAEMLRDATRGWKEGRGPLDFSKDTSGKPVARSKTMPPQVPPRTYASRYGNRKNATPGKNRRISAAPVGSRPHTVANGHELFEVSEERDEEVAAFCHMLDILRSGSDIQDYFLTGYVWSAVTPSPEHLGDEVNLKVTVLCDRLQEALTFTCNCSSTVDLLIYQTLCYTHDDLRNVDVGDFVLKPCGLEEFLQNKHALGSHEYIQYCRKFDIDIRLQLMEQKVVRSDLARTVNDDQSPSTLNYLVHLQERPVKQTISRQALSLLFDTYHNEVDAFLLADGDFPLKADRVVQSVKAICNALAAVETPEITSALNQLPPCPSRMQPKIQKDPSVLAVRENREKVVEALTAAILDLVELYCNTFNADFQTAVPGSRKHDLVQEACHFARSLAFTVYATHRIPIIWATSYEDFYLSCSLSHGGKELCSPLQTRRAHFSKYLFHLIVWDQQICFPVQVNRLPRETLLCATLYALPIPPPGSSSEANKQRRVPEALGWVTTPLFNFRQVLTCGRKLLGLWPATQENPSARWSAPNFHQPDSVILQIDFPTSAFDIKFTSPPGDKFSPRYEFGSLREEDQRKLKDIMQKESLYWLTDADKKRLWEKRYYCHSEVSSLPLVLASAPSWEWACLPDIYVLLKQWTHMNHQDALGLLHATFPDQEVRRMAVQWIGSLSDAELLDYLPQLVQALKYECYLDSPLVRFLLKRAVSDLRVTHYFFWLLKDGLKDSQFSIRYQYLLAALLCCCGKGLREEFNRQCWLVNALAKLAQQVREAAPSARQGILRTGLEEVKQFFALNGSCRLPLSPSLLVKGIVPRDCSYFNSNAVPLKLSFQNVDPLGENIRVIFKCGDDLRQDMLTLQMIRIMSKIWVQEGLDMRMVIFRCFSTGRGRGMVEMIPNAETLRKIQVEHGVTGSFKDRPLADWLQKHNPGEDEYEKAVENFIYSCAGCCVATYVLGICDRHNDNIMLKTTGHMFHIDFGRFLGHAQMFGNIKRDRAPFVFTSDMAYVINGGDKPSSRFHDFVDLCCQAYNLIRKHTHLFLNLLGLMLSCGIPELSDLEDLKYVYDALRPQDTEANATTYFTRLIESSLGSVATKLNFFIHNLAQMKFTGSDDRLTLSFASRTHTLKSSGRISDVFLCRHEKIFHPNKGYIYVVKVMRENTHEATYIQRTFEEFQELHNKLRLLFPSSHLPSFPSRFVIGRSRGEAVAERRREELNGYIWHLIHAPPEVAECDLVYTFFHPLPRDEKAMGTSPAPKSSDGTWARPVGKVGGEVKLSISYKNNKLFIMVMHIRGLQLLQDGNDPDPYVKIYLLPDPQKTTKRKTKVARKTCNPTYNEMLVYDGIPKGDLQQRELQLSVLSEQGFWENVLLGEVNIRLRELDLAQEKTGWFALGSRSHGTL
# MCF7 [4] = assay: Inhibition of serum-induced proliferation of human adriamycin-resistant MCF7 cells; assay type: functional, cell-based
# HeLa [5] = assay: Suppression of tumor growth in human HeLa cell xenografted BALB/c nude mouse at 50 mg/kg/day, ip after 2 weeks; assay type: functional; conditions: route intraperitoneal
# Outline: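 Female Balb/c-nu/nu mice, five per group, received 5 × 10⁶ HeLa cells subcutaneously in the hind quarters. Once tumors reached about 100 mm³, the compound was given i.p. at 50 mg/kg daily for 2 weeks. Tumor growth was compared with vehicle, and body weight was monitored.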
# [6] = target: Phosphatidylinositol 4,5-bisphosphate 3-kinase catalytic subunit gamma isoform (Homo sapiens, UniProt P48736); assay: Inhibition of His-tagged human p110gamma expressed in SF9/Baculovirus system by SPA
# Phosphatidylinositol 4,5-bisphosphate 3-kinase catalytic subunit gamma isoform, sequence (P48736 whole entry, canonical isoform): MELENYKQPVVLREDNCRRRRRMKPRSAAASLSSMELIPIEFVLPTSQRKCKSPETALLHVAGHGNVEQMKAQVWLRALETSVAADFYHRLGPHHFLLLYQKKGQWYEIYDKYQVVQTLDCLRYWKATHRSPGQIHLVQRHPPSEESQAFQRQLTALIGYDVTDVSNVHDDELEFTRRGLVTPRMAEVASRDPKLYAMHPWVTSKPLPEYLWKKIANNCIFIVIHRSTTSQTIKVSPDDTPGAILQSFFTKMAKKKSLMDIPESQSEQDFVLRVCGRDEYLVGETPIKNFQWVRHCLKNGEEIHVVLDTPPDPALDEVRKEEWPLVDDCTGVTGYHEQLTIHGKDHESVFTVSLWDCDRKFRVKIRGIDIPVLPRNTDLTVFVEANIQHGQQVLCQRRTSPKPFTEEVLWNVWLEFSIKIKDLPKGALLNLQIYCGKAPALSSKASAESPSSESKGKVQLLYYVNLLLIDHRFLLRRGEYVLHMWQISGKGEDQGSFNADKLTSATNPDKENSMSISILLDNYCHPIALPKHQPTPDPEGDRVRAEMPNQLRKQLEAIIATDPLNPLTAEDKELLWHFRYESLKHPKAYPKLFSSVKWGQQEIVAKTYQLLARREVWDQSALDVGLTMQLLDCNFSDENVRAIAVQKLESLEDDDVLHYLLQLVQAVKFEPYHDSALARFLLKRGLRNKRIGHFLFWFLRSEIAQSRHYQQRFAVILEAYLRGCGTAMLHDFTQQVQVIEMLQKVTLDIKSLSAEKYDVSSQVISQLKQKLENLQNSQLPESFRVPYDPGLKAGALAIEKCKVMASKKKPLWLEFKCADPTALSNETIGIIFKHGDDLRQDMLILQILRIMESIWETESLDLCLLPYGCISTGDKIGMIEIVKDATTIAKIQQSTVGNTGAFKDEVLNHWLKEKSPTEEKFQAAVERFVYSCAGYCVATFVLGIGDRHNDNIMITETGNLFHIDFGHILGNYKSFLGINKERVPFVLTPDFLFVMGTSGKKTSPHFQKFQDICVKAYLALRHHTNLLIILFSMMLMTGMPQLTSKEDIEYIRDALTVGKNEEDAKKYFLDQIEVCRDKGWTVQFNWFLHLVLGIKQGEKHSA
# MCF7 [7] = assay: Inhibition of serum-induced proliferation of human MCF7 cells; assay type: functional, cell-based
# A549 = assay: Inhibition of serum-induced proliferation of human A549 cells; assay type: functional, cell-based; outline: as §1
# Phosphatidylinositol 4,5-bisphosphate 3-kinase catalytic subunit alpha isoform, sequence (P32871 whole entry, canonical isoform): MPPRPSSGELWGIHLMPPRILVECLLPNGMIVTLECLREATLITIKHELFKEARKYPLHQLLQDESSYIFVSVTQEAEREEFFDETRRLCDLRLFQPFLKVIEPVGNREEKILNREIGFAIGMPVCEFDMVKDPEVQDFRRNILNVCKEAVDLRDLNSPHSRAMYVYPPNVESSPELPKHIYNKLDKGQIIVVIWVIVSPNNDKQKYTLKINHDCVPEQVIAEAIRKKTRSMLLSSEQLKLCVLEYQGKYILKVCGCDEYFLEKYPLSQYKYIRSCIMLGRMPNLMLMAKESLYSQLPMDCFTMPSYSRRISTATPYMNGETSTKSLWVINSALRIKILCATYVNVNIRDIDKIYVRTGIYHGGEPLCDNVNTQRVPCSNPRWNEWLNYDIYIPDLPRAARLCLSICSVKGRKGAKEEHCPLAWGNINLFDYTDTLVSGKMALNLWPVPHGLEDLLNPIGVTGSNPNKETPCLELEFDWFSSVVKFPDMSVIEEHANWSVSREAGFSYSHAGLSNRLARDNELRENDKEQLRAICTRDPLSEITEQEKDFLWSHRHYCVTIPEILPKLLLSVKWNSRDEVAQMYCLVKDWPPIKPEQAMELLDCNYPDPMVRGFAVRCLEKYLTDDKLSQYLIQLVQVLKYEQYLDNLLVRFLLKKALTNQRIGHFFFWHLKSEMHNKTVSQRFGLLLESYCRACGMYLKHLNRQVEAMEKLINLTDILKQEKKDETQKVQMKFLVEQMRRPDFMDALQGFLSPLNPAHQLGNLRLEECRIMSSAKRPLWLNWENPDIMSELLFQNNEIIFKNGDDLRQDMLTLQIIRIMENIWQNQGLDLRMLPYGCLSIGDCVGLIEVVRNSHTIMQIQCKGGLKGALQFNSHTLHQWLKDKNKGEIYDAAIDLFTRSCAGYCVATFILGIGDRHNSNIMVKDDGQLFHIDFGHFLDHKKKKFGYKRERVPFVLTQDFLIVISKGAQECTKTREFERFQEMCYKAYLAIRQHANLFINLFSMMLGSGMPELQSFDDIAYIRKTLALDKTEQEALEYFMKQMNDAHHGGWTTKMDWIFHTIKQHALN
IC50 [1],IC50 (A-375),Structure (SMILES),also measured
170 nM,,C/C(=N\N(C)S(=O)(=O)c1cc([N+](=O)[O-])ccc1C)c1c(C)nc2ccc(Br)cn12,
340 nM,9350 nM,CCOC(=O)c1ccc2ncc(/C=N/N(C)S(=O)(=O)c3cc([N+](=O)[O-])ccc3C)n2c1,
81 nM,20000 nM,C/C(=N\N(C)S(=O)(=O)c1cc([N+](=O)[O-])ccc1C)c1cnc2ccc(Br)cn12,
,730 nM,Cc1ccc([N+](=O)[O-])cc1S(=O)(=O)n1ccc(-c2c(C)nc3ccc(Br)cn23)n1,
17 nM,12000 nM,C/C(=N\NS(=O)(=O)c1cc([N+](=O)[O-])ccc1C)c1cnc2ccc(Br)cn12,
400 nM,,C/C(=N\NS(=O)(=O)c1cc([N+](=O)[O-])ccc1C)c1c(C)nc2ccc(Br)cn12,
5.3 nM,180 nM,Cc1ccc([N+](=O)[O-])cc1S(=O)(=O)N(C)/N=C/c1cnc2ccc(F)cn12,
14 nM,90 nM,Cc1ccc([N+](=O)[O-])cc1S(=O)(=O)N(C)/N=C/c1cnc2ccc(C(F)(F)F)cn12,
0.26 nM,33 nM,Cc1ccc([N+](=O)[O-])cc1S(=O)(=O)N(C)/N=C/c1cnc2ccc(C#N)cn12,
780 nM,8960 nM,Cc1ccc([N+](=O)[O-])cc1S(=O)(=O)N(C)/N=C/c1cnc2ccc(C(N)=O)cn12,
,58 nM,Cc1ccc([N+](=O)[O-])cc1S(=O)(=O)N(C)/N=C/c1cnc2ccc(Br)cn12.Cl,IC50 (HeLa [2]): 51 nM; IC50 [3]: 100 nM; IC50 (MCF7 [4]): 39 nM; Activity (HeLa [5]): 62%; IC50 [6]: 40 nM; IC50 (MCF7 [7]): 19 nM; IC50 (A549): 69 nM
,8400 nM,O=c1cc(N2CCOCC2)oc2c(-c3ccccc3)cccc12 [LY-294002],
6 nM,120 nM,Cc1ccc2ncc(/C=N/N(C)S(=O)(=O)c3cc([N+](=O)[O-])ccc3C)n2c1,
21 nM,9000 nM,Cc1ccc([N+](=O)[O-])cc1S(=O)(=O)N/N=C/c1cnc2ccc(Br)cn12,
0.77 nM,56 nM,Cc1ccc([N+](=O)[O-])cc1S(=O)(=O)N(C)/N=C/c1cnc2ccc(Cl)cn12,
,23000 nM,Cc1nc2ccccn2c1-c1ccn(S(=O)(=O)c2ccc(F)cc2)n1,
